Tests used:
[1] = molecular target: Carbonic anhydrase 1 (Homo sapiens) (UniProt P00915); experiment: Activation of human CA-1 incubated for 15 mins prior to testing by stopped flow CO2 hydrase assay
Summary of the method: (§1)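 Stopped-flow CO2 hydration at 25 °C, 10 mM Hepes pH 7.5 with 0.1 M NaClO4, phenol red 0.2 mM read at 557 nm over 10 s. CO2 1.7–17 mM. Activators (0.1 mM stocks in water) diluted in buffer down to 1 nM and preincubated 15 min with enzyme. Initial rates from ≥6 traces of first 5–10% of reaction, uncatalysed rate subtracted. Activation constants from competitive steady-state equation.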

[2] = molecular target: Carbonic anhydrase 2 (Homo sapiens) (UniProt P00918); experiment: Activation of human CA-2 incubated for 15 mins prior to testing by stopped flow CO2 hydrase assay; summary of the method: as §1
[3] = molecular target: Carbonic anhydrase 4 (Homo sapiens) (UniProt P22748); experiment: Activation of human CA-4 incubated for 15 mins prior to testing by stopped flow CO2 hydrase assay; summary of the method: as §1
[4] = molecular target: Carbonic anhydrase 7 (Homo sapiens) (UniProt P43166); experiment: Activation of human CA-7 incubated for 15 mins prior to testing by stopped flow CO2 hydrase assay

Sequence of Carbonic anhydrase 4 (Homo sapiens) (P22748 whole entry): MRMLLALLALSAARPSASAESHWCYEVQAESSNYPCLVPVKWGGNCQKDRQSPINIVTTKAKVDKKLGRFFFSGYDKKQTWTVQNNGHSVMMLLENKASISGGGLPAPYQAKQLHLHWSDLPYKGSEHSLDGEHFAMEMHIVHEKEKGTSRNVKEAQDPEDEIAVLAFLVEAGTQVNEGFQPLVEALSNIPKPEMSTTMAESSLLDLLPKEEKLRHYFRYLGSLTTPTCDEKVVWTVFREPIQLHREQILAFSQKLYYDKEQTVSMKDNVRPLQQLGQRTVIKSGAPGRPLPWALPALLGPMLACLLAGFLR
Sequence of Carbonic anhydrase 1 (Homo sapiens) (P00915 2-261 limits assumed): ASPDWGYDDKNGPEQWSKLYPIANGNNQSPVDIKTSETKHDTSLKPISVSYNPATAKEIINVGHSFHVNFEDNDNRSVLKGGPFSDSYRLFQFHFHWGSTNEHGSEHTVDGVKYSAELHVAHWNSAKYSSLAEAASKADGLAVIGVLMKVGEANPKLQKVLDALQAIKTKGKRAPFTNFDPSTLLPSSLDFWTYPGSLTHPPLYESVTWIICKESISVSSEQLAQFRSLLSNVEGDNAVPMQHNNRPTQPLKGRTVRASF

In the case of `CN(C)c1ccc(C2NCCc3nc[nH]c32)cc1` (stereo not drawn), the KA [1] is reported as 3.45 µM, the KA [2] is reported as 7.44 µM and the KA [3] is reported as 3.14 µM. The KA [4] was 0.59 µM.

With `Clc1ccc(C2NCCc3[nH]cnc32)cc1` (stereo not drawn) the KA [1] was 17.6 µM, the KA [2] was 8.49 µM and the KA [3] was 50.1 µM. For the same molecule, the KA [4] was 0.84 µM.

Work on `COc1ccc(C2NCCc3[nH]cnc32)cc1` (stereo not drawn) yielded a KA [1] of 6.01 µM, a KA [2] of 7.31 µM and a KA [3] of 6.37 µM. The KA [4] was 0.73 µM.

With `Cc1ccc(Br)cc1C1NCCc2nc[nH]c21` (stereo not drawn) the KA [1] was 12.7 µM, the KA [2] was 15.5 µM and the KA [3] was 4.42 µM. It also gave a KA [4] of 0.38 µM.

With `c1coc(C2NCCc3nc[nH]c32)c1` (stereo not drawn) the KA [1] was 21.5 µM, the KA [2] was 5.12 µM and the KA [3] was 2.4 µM. It also gave a KA [4] of 0.095 µM.

`c1ccc(C2NCCc3[nH]cnc32)cc1` (stereo not drawn) showed a KA [1] of 8.12 µM, a KA [2] of 16.3 µM and a KA [3] of 63.8 µM. It also gave a KA [4] of 2.69 µM.

`N#Cc1ccc(C2NCCc3nc[nH]c32)cc1` (stereo not drawn) showed a KA [1] of 4.89 µM, a KA [2] of 7.25 µM and a KA [3] of 5.8 µM. It also gave a KA [4] of 4.26 µM.

In the case of `COc1cc(C2NCCc3nc[nH]c32)cc(OC)c1OC` (stereo not drawn), the KA [1] is reported as 9.28 µM, the KA [2] is reported as 3.26 µM and the KA [3] is reported as 2.84 µM. It also gave a KA [4] of 0.093 µM.

For `Fc1cc(F)c(F)c(C2NCCc3nc[nH]c32)c1F` (stereo not drawn), the KA [1] was 9.92 µM, the KA [2] was 0.6 µM and the KA [3] was 0.52 µM. For the same molecule, the KA [4] was 0.11 µM.

With `NCCc1c[nH]cn1` the KA [3] was 4.03 µM and the KA [4] was 37.6 µM.

`Oc1ccccc1C1NCCc2nc[nH]c21` (stereo not drawn) showed a KA [1] of 2.52 µM, a KA [2] of 1.62 µM and a KA [3] of 3.59 µM. For the same molecule, the KA [4] was 0.11 µM.

Work on `COc1ccc(C2NCCc3nc[nH]c32)cc1OC` (stereo not drawn) yielded a KA [1] of 3.76 µM, a KA [2] of 0.71 µM and a KA [3] of 6.17 µM. The KA [4] was 0.26 µM.

`Oc1ccc(Br)cc1C1NCCc2nc[nH]c21` (stereo not drawn) showed a KA [1] of 4.9 µM, a KA [2] of 1.03 µM and a KA [3] of 10.9 µM. It also gave a KA [4] of 0.12 µM.

With `Cc1ccc(C2NCCc3nc[nH]c32)cc1` (stereo not drawn) the KA [1] was 6.27 µM, the KA [2] was 17.2 µM and the KA [3] was 7.06 µM. It also gave a KA [4] of 1.03 µM.

`Brc1ccccc1C1NCCc2nc[nH]c21` (stereo not drawn) showed a KA [1] of 4.3 µM, a KA [2] of 2.8 µM and a KA [3] of 4.05 µM. The KA [4] was 0.082 µM.
